From ChEMBL document CHEMBL1152600, “Dibenzazecine scaffold rebuilding--is the flexibility always essential for high dopamine receptor affinities?” (Bioorg Med Chem, 2009)
Activity calls are given as the source filed them. The rule behind the calls is not given here.

What was measured:
[1] = biological target: T1, D(1A) dopamine receptor (Homo sapiens, UniProt P21728); assay: Displacement of [3H]SCH23390 from human dopamine D1 receptor expressed in CHO cells by scintillation counting; format: cell-based
T1 sequence (P21728 whole entry): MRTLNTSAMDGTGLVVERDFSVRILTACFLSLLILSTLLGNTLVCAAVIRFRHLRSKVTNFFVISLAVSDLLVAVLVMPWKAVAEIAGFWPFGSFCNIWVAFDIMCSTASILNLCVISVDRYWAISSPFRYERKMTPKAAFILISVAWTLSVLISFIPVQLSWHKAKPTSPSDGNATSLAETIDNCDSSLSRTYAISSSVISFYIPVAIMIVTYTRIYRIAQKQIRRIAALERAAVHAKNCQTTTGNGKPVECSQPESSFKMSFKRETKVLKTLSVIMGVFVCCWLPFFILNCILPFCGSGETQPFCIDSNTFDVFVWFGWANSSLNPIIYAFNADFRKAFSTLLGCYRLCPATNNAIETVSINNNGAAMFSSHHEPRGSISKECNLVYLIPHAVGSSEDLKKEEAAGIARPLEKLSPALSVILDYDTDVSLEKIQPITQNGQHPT

[2] = biological target: T2, D(2) dopamine receptor (Homo sapiens, UniProt P14416); assay: Agonist activity at human dopamine D2L receptor expressed in HEK293 cells assessed as intracellular calcium by fluorescence microplate reader; format: functional, cell-based
T2 sequence (P14416 whole entry): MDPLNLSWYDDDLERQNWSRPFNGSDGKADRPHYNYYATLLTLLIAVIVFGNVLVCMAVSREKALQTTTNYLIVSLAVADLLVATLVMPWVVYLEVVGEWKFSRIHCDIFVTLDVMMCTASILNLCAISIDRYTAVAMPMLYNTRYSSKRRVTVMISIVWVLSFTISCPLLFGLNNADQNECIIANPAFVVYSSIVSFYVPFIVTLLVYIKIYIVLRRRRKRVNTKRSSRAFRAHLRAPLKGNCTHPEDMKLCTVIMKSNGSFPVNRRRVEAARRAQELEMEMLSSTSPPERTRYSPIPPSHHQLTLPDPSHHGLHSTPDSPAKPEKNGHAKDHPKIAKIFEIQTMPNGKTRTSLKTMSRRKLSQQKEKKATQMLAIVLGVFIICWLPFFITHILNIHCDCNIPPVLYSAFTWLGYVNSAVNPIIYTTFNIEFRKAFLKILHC
Method in brief: (§1)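 Human receptor in HEK293 cells, loaded 45 min at 37 °C with Oregon Green 488 BAPTA-1/AM plus Pluronic F-127 in Krebs-HEPES buffer (pH 7.4). Cells were suspended, plated and held 30 min at 37 °C, 5% CO2. Test compound was injected at rising concentrations. Fluorescence was read at ex 485/em 520 nm for 30 s. Maximum intensity was fitted with a sigmoidal curve. At least two experiments, 4 or 6 replicates each.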

[3] = biological target: T3, D(4) dopamine receptor (Homo sapiens, UniProt P21917); assay: Displacement of [3H]spiperone from human dopamine D4 receptor expressed in CHO cells by scintillation counting; format: cell-based
T3 sequence (P21917 whole entry): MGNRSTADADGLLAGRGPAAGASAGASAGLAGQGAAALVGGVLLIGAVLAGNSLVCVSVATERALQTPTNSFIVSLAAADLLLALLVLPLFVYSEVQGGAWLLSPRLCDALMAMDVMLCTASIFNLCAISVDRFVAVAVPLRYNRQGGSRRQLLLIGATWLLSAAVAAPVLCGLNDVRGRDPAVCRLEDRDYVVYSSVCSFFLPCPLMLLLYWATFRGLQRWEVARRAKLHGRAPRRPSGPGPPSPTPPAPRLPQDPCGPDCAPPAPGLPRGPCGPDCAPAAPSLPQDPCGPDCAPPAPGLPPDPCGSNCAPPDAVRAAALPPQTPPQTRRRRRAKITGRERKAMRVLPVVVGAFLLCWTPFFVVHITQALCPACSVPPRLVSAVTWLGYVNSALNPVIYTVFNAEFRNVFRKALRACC

[4] = biological target: T1, D(1A) dopamine receptor; assay: Antagonist activity at human dopamine D1 receptor expressed in HEK293 cells assessed as SKF-38393-induced intracellular calcium by fluorescence microplate reader; format: functional, cell-based
Method in brief: (§2)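 They were then injected with standard agonist at 1 µM final: SKF 38393 for D1, quinpirole for D2L. Fluorescence was read at ex 485/em 520 nm for 30 s. Peak signal was fitted with a sigmoidal curve. At least two experiments, 4 or 6 replicates each.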

[5] = biological target: T2, D(2) dopamine receptor; assay: Displacement of [3H]spiperone from human dopamine D2L receptor expressed in CHO cells by scintillation counting; format: cell-based
[6] = biological target: D(1B) dopamine receptor (Homo sapiens, UniProt P21918); assay: Displacement of [3H]SCH23390 from human dopamine D5 receptor expressed in CHO cells by scintillation counting; format: cell-based
D(1B) dopamine receptor, sequence (P21918 whole entry): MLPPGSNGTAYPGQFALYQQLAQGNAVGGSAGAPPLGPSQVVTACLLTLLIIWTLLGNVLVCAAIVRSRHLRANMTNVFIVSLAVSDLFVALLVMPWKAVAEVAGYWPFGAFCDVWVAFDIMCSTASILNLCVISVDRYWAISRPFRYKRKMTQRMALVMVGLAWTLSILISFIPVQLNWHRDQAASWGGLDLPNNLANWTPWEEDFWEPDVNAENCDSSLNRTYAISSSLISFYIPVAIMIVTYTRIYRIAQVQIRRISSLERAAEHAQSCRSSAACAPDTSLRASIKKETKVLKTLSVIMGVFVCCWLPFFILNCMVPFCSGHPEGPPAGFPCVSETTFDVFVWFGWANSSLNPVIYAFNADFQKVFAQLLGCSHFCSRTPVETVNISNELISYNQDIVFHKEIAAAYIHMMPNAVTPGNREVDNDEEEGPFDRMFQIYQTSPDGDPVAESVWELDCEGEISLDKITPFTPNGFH

[7] = biological target: T2, D(2) dopamine receptor; assay: Antagonist activity at human dopamine D2L receptor expressed in HEK293 cells assessed as quinpirole-induced intracellular calcium by fluorescence microplate reader; format: functional, cell-based; method in brief: as §2
[8] = biological target: T1, D(1A) dopamine receptor; assay: Agonist activity at human dopamine D1 receptor expressed in HEK293 cells assessed as intracellular calcium by fluorescence microplate reader; format: functional, cell-based; method in brief: as §1
[9] = biological target: D(3) dopamine receptor (Homo sapiens, UniProt P35462); assay: Displacement of [3H]spiperone from human dopamine D3 receptor expressed in CHO cells by scintillation counting; format: cell-based
D(3) dopamine receptor (Homo sapiens, UniProt P35462), sequence (P35462 whole entry): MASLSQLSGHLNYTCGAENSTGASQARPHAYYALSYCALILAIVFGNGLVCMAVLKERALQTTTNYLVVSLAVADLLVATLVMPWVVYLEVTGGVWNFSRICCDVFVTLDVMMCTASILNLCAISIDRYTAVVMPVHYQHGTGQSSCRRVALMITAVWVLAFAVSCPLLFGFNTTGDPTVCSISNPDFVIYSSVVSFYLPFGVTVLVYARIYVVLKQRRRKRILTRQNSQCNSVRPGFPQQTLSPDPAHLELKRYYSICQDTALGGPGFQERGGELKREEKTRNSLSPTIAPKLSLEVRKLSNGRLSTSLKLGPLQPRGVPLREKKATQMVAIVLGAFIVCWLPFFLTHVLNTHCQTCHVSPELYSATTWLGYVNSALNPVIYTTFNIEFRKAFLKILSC

[10] = biological target: D(3) dopamine receptor (Rattus norvegicus, UniProt P19020); assay: Displacement of [3H]spiperone from rat dopamine D3 receptor expressed in CHO cells by scintillation counting; format: cell-based
D(3) dopamine receptor (Rattus norvegicus, UniProt P19020), sequence (P19020 whole entry): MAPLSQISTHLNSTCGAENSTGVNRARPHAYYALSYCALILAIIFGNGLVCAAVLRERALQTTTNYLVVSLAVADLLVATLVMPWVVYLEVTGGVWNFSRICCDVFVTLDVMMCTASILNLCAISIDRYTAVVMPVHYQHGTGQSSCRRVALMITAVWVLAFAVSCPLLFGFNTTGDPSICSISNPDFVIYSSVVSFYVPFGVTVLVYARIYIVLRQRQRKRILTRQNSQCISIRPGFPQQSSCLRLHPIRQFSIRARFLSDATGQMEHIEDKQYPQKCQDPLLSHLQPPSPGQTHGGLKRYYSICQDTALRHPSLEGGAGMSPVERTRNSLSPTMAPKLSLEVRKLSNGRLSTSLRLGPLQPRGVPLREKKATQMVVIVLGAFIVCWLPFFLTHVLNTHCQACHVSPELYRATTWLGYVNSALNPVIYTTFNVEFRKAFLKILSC

| SMILES | Ki [1] [nM] | Activity [2] | Ki [3] [µM] | Activity [4] | Ki [5] [nM] | Ki [6] [nM] | Activity [7] | Activity [8] | Ki [9] [µM] | Ki [10] [nM] |
| --- | --- | --- | --- | --- | --- | --- | --- | --- | --- | --- |
| Oc1ccc2c(c1)CCN1Cc3ccccc3CC21 (stereo unspecified) | 136 | inactive | 5.09 | Active | 486 | 41.1 | Active | inactive | 0.306 |  |
| Cc1ccccc1CC1c2ccc(O)cc2CCN1C (stereo unspecified) | 3020 | inactive |  | Active | 2720 |  | Active | inactive |  |  |
| COc1ccc2c(c1)CCN(C)C2Cc1ccccc1C (stereo unspecified) | 2350 | inactive | 6.64 | Active | 7370 | > 10000 | Active | inactive | > 10 |  |
| COc1ccc2c(c1)CCN1Cc3ccccc3CC21 (stereo unspecified) | 183 | inactive | 2.56 | Active | 320 | 185 | Active | inactive | 0.251 |  |
| Oc1ccc2c(c1)CCN1CCc3ccccc3C21 (stereo unspecified) | > 10000 | inactive | > 10 | Active | > 10000 | > 10000 | Active | inactive | > 10 |  |
| COc1ccc2c(c1)CCN(C)Cc1ccccc1CC2 | 1730 | inactive | > 10 | Active | > 10000 | 1510 | Active | inactive | > 10 |  |
| COc1ccc2c(c1)CCCN(C)Cc1ccccc1C2 | 1260 | inactive | > 10 | Active | > 10000 | > 10000 | Active | inactive | > 10 |  |
| COc1ccc2c(c1)CCCN1Cc3ccccc3C21 (stereo unspecified) |  |  |  | Active |  |  |  | inactive |  |  |
| CCc1cc(OC)ccc1C1Cc2ccccc2CN1C (stereo unspecified) | > 10000 | inactive | > 10 | Active | > 10000 | > 10000 | Active | inactive | > 10 |  |
| Oc1cc2c(cc1O)[C@H]1c3ccccc3CN[C@@H]1CC2 |  | inactive |  | Active |  |  | Active | inactive |  |  |
| CN1CCc2cc(O)ccc2CCc2ccccc2C1 |  | inactive |  | Active |  |  | Active | inactive |  |  |
| CN1CCc2ccccc2Cc2ccc(O)cc2CC1 |  | inactive |  | Active |  |  | Active | inactive |  |  |
| COc1ccc2c(c1)CCN(C)CCc1ccccc1C2 |  | inactive | 0.0434 | Active |  |  | Active | inactive |  |  |
| COc1cc2c(cc1O)[C@@H]1Cc3ccc(O)c(OC)c3CN1CC2 [STEPHOLIDINE] | 5.9 | inactive | 3.75 | Active | 974 | 4.4 | Active | inactive |  | 30 |
| CN1CCCc2cc(O)ccc2Cc2ccccc2C1 | 2070 |  |  | Active |  | 1810 |  | inactive |  |  |
| COc1ccc2c(c1)CCN1CCc3ccccc3C21 (stereo unspecified) | 2120 | inactive |  | Active |  |  | Active | inactive |  |  |
